# According to ChEMBL document CHEMBL1143606, “3-Aminopyrazole inhibitors of CDK2/cyclin A as antitumor agents. 2. Lead optimization” (J Med Chem, 2005):
# Several values for one entry are separate records, joined by “and”; a condition that tells them apart may be missing. Identical values can stand only once.
# Tests used:
# [1] = biological target: Cyclin-dependent kinase 2/cyclin A (Homo sapiens, UniProt P24941); test: Inhibition of cyclin dependent kinase 2-cyclin A; type: protein-complex assay
# physchem [2] = conditions: aqueous buffer, pH 7
# A2780 [3] = test: Inhibitory concentration towards human ovarian carcinoma cell line A2780; type: functional, cell-based
# [4] = rat, plasma
# physchem [5] = conditions: aqueous buffer
# [6] = biological target: T1, Cyclin-dependent kinase 1/cyclin B (Homo sapiens, UniProt P06493); test: Inhibition of cyclin dependent kinase 1-cyclin B (n=4); type: protein-complex assay
# Outline: (§1)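 IC50 from at least two independent experiments; value is the mean of IC50s obtained by nonlinear least-squares regression fitting. Coefficient of variation of the mean 10% to 24%. GSK-3β belonged to a panel of 30 serine-threonine and tyrosine kinases.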
# [7] = biological target: T2, Cyclin-dependent kinase 2/cyclin E (Homo sapiens, UniProt P24941); test: Inhibition of cyclin dependent kinase 2-cyclin E (n=4); type: protein-complex assay
# Outline: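 Kinase inhibition assay run by a previously reported method. IC50 is the mean of values from nonlinear least-squares regression fits, with at least two independent experiments per compound. Coefficient of variation of the mean was 10% to 24%.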
# HT-29 [8] = test: Inhibitory concentration towards human colon cancer HT-29 cell line; type: functional, cell-based
# [9] = biological target: T3, Cyclin-dependent kinase 4/cyclin D1 (Homo sapiens, UniProt P11802); test: Inhibition of cyclin-dependent kinase 4-cyclin D1 (n=2); type: protein-complex assay; outline: as §1
# [10] = mouse, in vivo
# HCT-116 = test: Inhibitory concentration towards HCT 116 human colon cancer cell line; type: functional, cell-based
# A2780 [11] = test: Inhibitory concentration towards Human ovarian carcinoma cell line A2780; type: functional, cell-based
# [12] = mouse, in vivo, iv
# [13] = biological target: Cyclin-dependent kinase 5/CDK5 activator 1 (Homo sapiens, UniProt Q00535); test: Inhibition of cyclin-dependent kinase 5 p25 alpha (n=4); type: protein-complex assay; outline: as §1
# [14] = Half-life of compound in plasma of CD-1 mice upon o.s. dose; type: ADME, cell-free; conditions: CD-1, mouse, po
# Outline: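 Mice dosed orally at 10 mg/kg in PEG 400/glucosate vehicle (preliminary PK, with iv and oral legs); plasma terminal half-life determined.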
# HT-29 [15] = test: Percent of BrdU incorporation in Brdu positive HT-29 cells at 3 uM concentration of compound; type: functional, Homo sapiens
# HT-29 [16] = test: Percent of BrdU incorporation in Brdu positive HT-29 cells at 1 uM concentration of compound; type: functional, Homo sapiens
# [17] = mouse, in vivo; remark: listed apart in the source
# [18] = Inhibition of glycogen synthase kinase-3 beta (n=6); outline: as §1
# HT-29 [19] = test: Percent of BrdU incorporation in HT-29 cells at 1 uM concentration of compound; type: functional
# [20] = biological target: T1, Cyclin-dependent kinase 1/cyclin B; test: Inhibition of cyclin dependent kinase 1-cyclin B (n=6); type: protein-complex assay; outline: as §1
# A2780 [21] = test: Percent inhibition tumor growth of Human ovarian cancer cell A2780 in mice when administered 7.5 mg/kg twice a day for 20 days; type: functional; conditions: Mus musculus, A2780, 480 h
# Outline: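 A2780 tumor kept by sc passage of 20-30 mg brei in athymic mice. Fragments implanted sc in left flank of nude mice, 10 mice/group. Dosing began at measurable tumors (mean 0.13 g, day 8). Dosed orally in 50% PEG 400/glucosate. Body weight followed. Data from a single experiment.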
# [22] = Inhibition of glycogen synthase kinase-3 beta (n=13); outline: as §1
# [23] = biological target: T2, Cyclin-dependent kinase 2/cyclin E; test: Inhibition of cyclin dependent kinase 2-cyclin E (n=6); type: protein-complex assay; outline: as §1
# HT-29 [24] = test: Percent of BrdU incorporation in HT-29 cells at 3 uM concentration of compound; type: functional
# [25] = biological target: T3, Cyclin-dependent kinase 4/cyclin D1; test: Inhibition of cyclin-dependent kinase 4-cyclin D1 (n=4); type: protein-complex assay; outline: as §1
# T3 sequence (P11802 whole entry): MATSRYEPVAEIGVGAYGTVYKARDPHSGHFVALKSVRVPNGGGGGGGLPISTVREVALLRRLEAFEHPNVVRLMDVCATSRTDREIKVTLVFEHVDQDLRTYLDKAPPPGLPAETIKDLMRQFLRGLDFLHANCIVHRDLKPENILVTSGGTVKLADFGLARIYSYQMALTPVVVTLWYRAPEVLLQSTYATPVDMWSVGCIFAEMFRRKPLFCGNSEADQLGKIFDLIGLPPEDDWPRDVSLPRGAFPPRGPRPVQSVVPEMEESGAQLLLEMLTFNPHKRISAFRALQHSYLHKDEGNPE
# T3 sequence (P24385 whole entry, further chain): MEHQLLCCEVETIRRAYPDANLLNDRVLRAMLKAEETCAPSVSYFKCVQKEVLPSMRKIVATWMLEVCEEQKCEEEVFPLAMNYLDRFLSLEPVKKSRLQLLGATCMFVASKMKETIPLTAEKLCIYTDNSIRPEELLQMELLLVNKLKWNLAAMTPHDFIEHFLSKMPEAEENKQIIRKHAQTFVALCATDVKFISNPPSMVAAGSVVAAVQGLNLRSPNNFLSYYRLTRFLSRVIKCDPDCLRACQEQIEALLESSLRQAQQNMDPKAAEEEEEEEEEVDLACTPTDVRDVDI
# Sequence of Cyclin-dependent kinase 5/CDK5 activator 1 (Q00535 whole entry): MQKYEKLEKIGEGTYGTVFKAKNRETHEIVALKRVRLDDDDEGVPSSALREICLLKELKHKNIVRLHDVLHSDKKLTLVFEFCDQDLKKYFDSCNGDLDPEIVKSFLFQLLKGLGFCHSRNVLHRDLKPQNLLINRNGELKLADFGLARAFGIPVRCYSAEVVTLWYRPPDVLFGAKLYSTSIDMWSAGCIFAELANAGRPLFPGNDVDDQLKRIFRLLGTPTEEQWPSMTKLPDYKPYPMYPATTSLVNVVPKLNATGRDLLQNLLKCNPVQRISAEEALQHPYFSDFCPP
# Sequence of Cyclin-dependent kinase 5/CDK5 activator 1 (Q15078 whole entry, further chain): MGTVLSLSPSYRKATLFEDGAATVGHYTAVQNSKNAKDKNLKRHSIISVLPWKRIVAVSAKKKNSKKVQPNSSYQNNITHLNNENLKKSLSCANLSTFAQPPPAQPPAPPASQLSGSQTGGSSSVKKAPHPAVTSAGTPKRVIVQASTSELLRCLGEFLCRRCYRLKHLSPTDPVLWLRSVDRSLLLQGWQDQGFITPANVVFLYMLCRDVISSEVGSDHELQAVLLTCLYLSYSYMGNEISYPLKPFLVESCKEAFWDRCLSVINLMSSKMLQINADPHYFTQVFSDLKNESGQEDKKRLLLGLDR
Compound,IC50 [1] [nM],solubility (physchem [2]) [µM],IC50 (A2780 [3]) [nM],Binding [4],further results
C[C@@H](C(=O)Nc1cc(C2CC2)[nH]n1)c1ccc(N2CCOC2=O)cc1,2500,220,–,72%,–
O=C(Nc1cc(C2CC2)[nH]n1)C(c1ccccc1)c1ccccc1,> 10000,–,–,–,–
CC(C(=O)Nc1cc(C2CC2)[nH]n1)c1ccc(N2C(=O)CCC2c2ccccc2)cc1 (configuration not stated),200,50,15300,97%,–
C[C@@H](C(=O)Nc1cc(C2CC2)[nH]n1)c1ccccc1,6000,–,–,–,–
O=C(Nc1cc(C2CC2)n[nH]1)C(=O)c1ccccc1,2600,–,–,–,–
C[C@@H](C(=O)Nc1cc(C2CC2)[nH]n1)c1ccc(N2CCN(C)C2=O)cc1,8500,–,–,–,–
C[C@@H](C(=O)Nc1cc(C2CC2)[nH]n1)c1ccc(N2CCNC2=O)cc1,455,220,13200,74%,–
CC(C(=O)Nc1cc(C2CC2)[nH]n1)c1ccc(N2CCCS2(=O)=O)cc1 (configuration not stated),–,135,5240,78%,–
C[C@@H](C(=O)Nc1cc(C2CC2)[nH]n1)c1ccc(N2Cc3ccccc3C2=O)cc1,170,51,–,–,–
CC(C(=O)Nc1cc(C2CC2)[nH]n1)c1ccc(N2CCCCC2=O)cc1 (configuration not stated),240,–,> 10000,–,–
CC(C(=O)Nc1cc(C2CC2)[nH]n1)c1ccc(N2CCN(Cc3ccccc3)C2=O)cc1 (configuration not stated),1450,–,–,–,–
C[C@@H](C(=O)Nc1cc(C2CC2)[nH]n1)c1ccc(N2CCCC2=O)cc1,2500,–,12200,–,–
CO[C@@H](C(=O)Nc1cc(C2CC2)n[nH]1)c1ccccc1,> 10000,–,–,–,–
CO[C@H](C(=O)Nc1cc(C2CC2)n[nH]1)c1ccccc1,2000,–,–,–,–
C[C@H](C(=O)Nc1cc(C2CC2)[nH]n1)c1ccc(N2CCCC2)cc1,–,24,220,98%,–
COC(C(=O)Nc1cc(C2CC2)[nH]n1)c1ccccc1 (configuration not stated),5000,–,–,–,–
CC(C(=O)Nc1cc(C2CC2)[nH]n1)c1ccc(N2CCCC2)cc1 (configuration not stated),–,3,370,96%,–
CC(C(=O)Nc1cc(C2CC2)[nH]n1)c1ccccc1 (configuration not stated),169,–,–,–,–
O=C(Cc1ccc2ccccc2c1)Nc1cc(C2CC2)n[nH]1,–,22,–,99%,–
N[C@H](C(=O)Nc1cc(C2CC2)[nH]n1)c1ccccc1,960,–,–,–,–

# More lines, main results first:
IC50 [1] [nM],solubility (physchem [2]) [µM],IC50 (A2780 [3]) [nM],Binding [4],Compound,further results
13,12,4750,–,CC(C(=O)Nc1cc(C2CC2)[nH]n1)c1ccc(N2Cc3ccccc3C2=O)cc1 (configuration not stated),–
99,–,–,–,O=C(Nc1cc(C2CC2)[nH]n1)C(F)c1ccccc1 (configuration not stated),–
29,–,1680,–,CC(C(=O)Nc1cc(C2CC2)[nH]n1)c1ccc(N2CCN(C)C2=O)cc1 (configuration not stated),–
20,120,5710,57%,CC(C(=O)Nc1cc(C2CC2)[nH]n1)c1ccc(N2CCC(C(N)=O)C2=O)cc1 (configuration not stated),–
11,233,6980,74%,CC(C(=O)Nc1cc(C2CC2)[nH]n1)c1ccc(-n2cc[nH]c2=O)cc1 (configuration not stated),–
17,201,4540,67%,CC(C(=O)Nc1cc(C2CC2)[nH]n1)c1ccc(N2CC(=O)NC2=O)cc1 (configuration not stated),–
20,232,790,73% and 74%,C[C@H](C(=O)Nc1cc(C2CC2)[nH]n1)c1ccc(N2CCOC2=O)cc1,solubility (physchem [5]): 225 µM; IC50 [6]: 243 nM; IC50 [7]: 37 nM; IC50 (HT-29 [8]): 751 nM; IC50 [9]: > 10000 nM; Vss [10]: 0.573 L/kg; IC50 (HCT-116): 1130 nM; IC50 (A2780 [11]): 716 nM; T1/2 [12]: 2.8 min; IC50 [13]: 57 nM; half-life [14]: 3.1 h; Activity (HT-29 [15]): 0.7%; Activity (HT-29 [16]): 65%; Clearance [17]: 4.7 mL/min/kg; IC50 [18]: 406 nM
2,> 225,1270,74%,C[C@H](C(=O)Nc1cc(C2CC2)[nH]n1)c1ccc(N2CCNC2=O)cc1,–
73,109,8390,58%,CC(C(=O)Nc1cc(C2CC2)[nH]n1)c1ccc(-n2cn[nH]c2=O)cc1 (configuration not stated),–
2,5,1020,–,C[C@H](C(=O)Nc1cc(C2CC2)[nH]n1)c1ccc(N2Cc3ccccc3C2=O)cc1,–
150,222,6400,67%,CC(C(=O)Nc1cc(C2CC2)[nH]n1)c1ccc(N2C(=O)CCC2C)cc1 (configuration not stated),–
25,222,1040,73%,CC(C(=O)Nc1cc(C2CC2)[nH]n1)c1ccc(N2CCOC2=O)cc1 (configuration not stated),–
84,–,–,–,C[C@H](C(=O)Nc1cc(C2CC2)[nH]n1)c1ccccc1,–
169,–,630,–,CC(C(=O)Nc1cc(C2CC2)[nH]n1)c1ccc(N2CCCC2=O)cc1 (configuration not stated),–
17,–,1400,–,C[C@H](C(=O)Nc1cc(C2CC2)[nH]n1)c1ccc(N2CCN(C)C2=O)cc1,–
124,–,> 10000,–,CC(C(=O)Nc1cc(C2CC2)[nH]n1)c1ccc(N2C(=O)CNC2=O)cc1 (configuration not stated),–
37,–,800,–,C[C@H](C(=O)Nc1cc(C2CC2)[nH]n1)c1ccc(N2CCCC2=O)cc1,Brdu positive (HT-29 [19]): 25%; IC50 [20]: 208 nM; IC50 (HT-29 [8]): 639 nM; IC50 (HCT-116): 1350 nM; IC50 (A2780 [11]): 744 nM; inhibition in vivo at 7.5 mg/kg (A2780 [21]): 73%; IC50 [22]: 732 nM; IC50 [23]: 55 nM; Brdu positive (HT-29 [24]): 4%; IC50 [25]: > 10000 nM
12,224,2250,74%,CC(C(=O)Nc1cc(C2CC2)[nH]n1)c1ccc(N2CCNC2=O)cc1 (configuration not stated),–
